# Assay results from article PMC11387586 (Pharmacology Research & Perspectives, 2024).
# Where “and” joins values, the source holds several entries; their conditions need not be identical. Identical values can stand only once.
# What was measured:
# [1] = system: naive rat intestinal contents; conditions: anaerobic conditions; cited from earlier work
# [2] = Total radioactivity in plasma and whole blood; assay type: in vivo, human; conditions: for Total radioactivity t1/2 / Total radioactivity tmax: median (range)
# Summary of the method: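 About 4 mL K2EDTA blood was drawn at the PK time points. […] Counting ran at least 5 min with quench correction, in duplicate where possible. LLOQ was 9.57 ng equivalents/g for blood and 6.86 for plasma. Non-compartmental analysis; tmax and t1/2 given as median (range), others as geometric mean.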
# [3] = Metabolite profiling of feces; assay type: in vivo, human; conditions: pooled feces
# Summary of the method: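 Feces from single oral 20 mg (about 100 μCi) [14C] dosing was homogenised in about 20:80 acetonitrile:water. Metabolites were profiled by LC-HRMS with radioactivity counted in collected fractions. Identification cut-off was 1% of dose; quantitation limit was 1% of run and 10 cpm peak height. % of dose = (% radioactivity in peak/100) × % of dose in sample.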
# [4] = cited from earlier work
# [5] = oral dose, cited from earlier work
# [6] = Plasma pharmacokinetics of aficamten, M1a and M1b; assay type: in vivo, human
# Summary of the method: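 About 3 mL K2EDTA blood was drawn predose and at 0.25–48 h, then every 24 h. Plasma was spun at about 2000G for 10 min at 4°C and stored at −20°C. Validated LC-MS/MS: parent on C18 with 10 mM ammonium acetate/acetonitrile gradient; M1a/M1b on a chiral column with 30:70 acetonitrile:10 mM ammonium acetate. Non-compartmental analysis gave Cmax, tmax, t1/2, AUCs, CL/F and Vz/F.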
# [7] = cited from earlier work; remark: listed apart in the source
# [8] = Mass balance: radioactive dose recovered in urine and feces; assay type: in vivo, human; conditions: for Cumulative percent of radioactive dose recovered: urine
# Summary of the method: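 8 healthy men each got one [14C]-labelled 20 mg oral capsule (about 100 μCi) with 240 mL water after a fast of at least 10 h. Urine was collected at 0–4, 4–8, 8–12 and 12–24 h, then every 24 h; feces every 24 h, homogenised in about 20:80 acetonitrile:water. Urine was counted directly by LSC; fecal homogenate was combusted first. Samples ran in duplicate. Collection continued until discharge criteria were met.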
# Safety assessments = assay type: in vivo, human; conditions: single oral 20 mg
# Summary of the method: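 After one [14C] 20 mg oral dose, eight healthy men were monitored for vital signs, 12-lead ECG, clinical chemistry, haematology, urinalysis and adverse events at several time points. They stayed confined until at least Day 19 or until discharge criteria were met. A follow-up phone call came 7–9 days after discharge.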
# [9] = Metabolite profiling of plasma; assay type: in vivo, human; conditions: pooled samples 2 to 264 h
# Summary of the method: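 Plasma taken at 2, 4, 12, 24, 72, 120, 168 and 264 h was pooled across participants by time point, in proportion to weight (1.2–2.5 g each), then counted by LSC. LC-HRMS profiling used fraction radioactivity counts. For chiral M1a/M1b separation, a 2–264 h pool ran on a cellulose column with reverse-phase gradient, 0.6 mL/min, over 15 min. Exposure = component AUC0-t / total radioactivity AUC0-t × 100.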
# [10] = Urinary excretion of aficamten, M1a and M1b; assay type: in vivo; conditions: human, urine, oral, 20 mg, renal clearance (CLR), geometric mean
# Summary of the method: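 Urine was collected predose, at 0–4, 4–8, 8–12 and 12–24 h, then every 24 h until discharge. Isopropyl alcohol equal to 20% of void mass was added, pools were kept at 4°C, and aliquots were frozen at −20°C. Urinary excretion of parent and M1a/M1b (fe0-tlast) and renal clearance came from non-compartmental analysis, given as geometric means.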
# [11] = Metabolite profiling of urine; assay type: in vivo, human; conditions: pooled urine
# Summary of the method: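 Urine was pooled per participant into 0–336, 0–384 and 0–432 h pools (0.03–0.08% of each sample weight) and counted by LSC. Radiochromatograms came from LC-HRMS fractions. Chiral separation of M1a and M1b used a […] pool. Identification cut-off was 1% of dose; quantitation limit was 1% of run and 10 cpm peak height. % of dose = (% radioactivity in peak/100) × % of dose in sample.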
# [12] = whole blood, geometric mean (CV%)
smiles,measurement,setting,value
CCc1nc(-c2ccc3c(c2)CC[C@H]3NC(=O)c2cnn(C)c2)no1 [Aficamten],fate on incubation with rat intestinal contents,[1],completely cleared
same,"ratio of plasma analyte to plasma total radioactivity, AUC0‐inf",[2]; geometric mean,0.290
same,ratio of total radioactivity in whole blood: plasma based on AUC0‐inf,[2]; geometric mean,0.566
same,Total radioactivity Cmax,"[2]; plasma, geometric mean (CV%)",111 (43.2) ng/mL
same,Total radioactivity t1/2,[2]; plasma,98.2 (80.1–230) h
same,Total radioactivity tmax,[2]; plasma,3.50 (1.00–6.00) h
same,Total radioactivity AUC0‐inf,[2]; [12],8660 (23.7) h.ng/mL
same,Total radioactivity AUC0‐tlast,[2]; [12],5710 (38.5) h.ng/mL
same,Total radioactivity Cmax,[2]; [12],66.7 (44.9) ng/mL
same,Total radioactivity t1/2,[2]; whole blood,100 (86.2–171) h
same,Total radioactivity tmax,[2]; whole blood,4.50 (1.00–16.0) h
same,Percent of radioactive dose in feces,[3],5.07%
same,Percent of radioactive dose in feces,[3]; listed as aficamten,approximately 5.07%
same,PK parameters in moderate hepatic impairment versus normal hepatic function,[4],generally comparable
same,percent of the [^14C]aficamten radioactive dose in bile,[5]; bile duct cannulated rats,trace level
same,percent of the [^14C]aficamten radioactive dose in feces,[5]; intact rats,lack of detection
same,radioactive dose excreted by the hepatobiliary route,[5]; rat,approximately 90%
same,radioactive dose excreted in urine,[5]; rat,approximately 8%
same,Tmax,"[6]; human, po, 20 mg",2 h
same,Vd/F,"[6]; human, po, 20 mg",690 L
same,AUC,"[6]; human, po, 20 mg, AUC0‐inf, single oral 20 mg, geometric mean (CV%)",4440 ng·h/mL
same,AUC,"[6]; human, po, 20 mg, AUC0‐tlast, single oral 20 mg, geometric mean (CV%)",4120 ng·h/mL
same,Cmax,"[6]; human, po, 20 mg, Cmax, single oral 20 mg, geometric mean (CV%)",61.8 ng/mL
same,half-life,"[6]; human, po, 20 mg, t1/2, plasma, single oral 20 mg, median (range)",99.6 h
same,CL/F,"[6]; single oral 20 mg, geometric mean (CV%)",4.50 (32.1) L/h
same,CL/F,"[6]; single oral 20 mg, geometric mean (CV%), listed as aficamten",4.50 L/h
same,effect of food on absorption,[7],did not affect the extent of aficamten absorption
same,time to steady state concentrations,[7]; multiple doses,≤ 2 weeks
same,fraction of dose absorbed,[8]; based on recovery data,at least 0.95
same,mean recovery of radiolabeled material,"[8]; urine and feces combined, by 336 h postdose",85.0%
same,overall mean recovery of radioactivity in urine and feces,"[8]; urine and feces combined, end of sampling period (600 h)",89.7%
same,Cumulative percent of radioactive dose recovered,"[8]; 0–96 h, individual subject",24.1% and 8.99% and 16.2% and 13.5% and 11.2% and 17.7% and 18.3% and 14.0%
same,Cumulative percent of radioactive dose recovered,"[8]; 0–96 h, mean",15.5%
same,Cumulative percent of radioactive dose recovered,"[8]; 0–120 h, individual subject",27.4% and 11.2% and 18.0% and 15.7% and 13.7% and 20.5% and 21.1% and 16.4%
same,Cumulative percent of radioactive dose recovered,"[8]; 0–120 h, mean",18.0%
same,Cumulative percent of radioactive dose recovered,"[8]; 0–144 h, individual subject",31.3% and 13.3% and 20.8% and 17.1% and 15.7% and 22.2% and 23.6% and 18.7%
same,Cumulative percent of radioactive dose recovered,"[8]; 0–144 h, mean",20.3%
same,Cumulative percent of radioactive dose recovered,"[8]; 0–168 h, individual subject",34.3% and 14.7% and 22.3% and 18.2% and 17.5% and 24.1% and 25.7% and 20.7%
same,Cumulative percent of radioactive dose recovered,"[8]; 0–168 h, mean",22.2%
same,Cumulative percent of radioactive dose recovered,"[8]; 0–192 h, individual subject",36.9% and 16.1% and 23.8% and 19.2% and 18.6% and 25.5% and 27.2% and 22.3%
same,Cumulative percent of radioactive dose recovered,"[8]; 0–192 h, mean",23.7%
same,Cumulative percent of radioactive dose recovered,"[8]; 0–216 h, individual subject",38.9% and 17.6% and 25.3% and 20.3% and 19.9% and 26.6% and 28.6% and 23.8%
same,Cumulative percent of radioactive dose recovered,"[8]; 0–216 h, mean",25.1%
same,Cumulative percent of radioactive dose recovered,"[8]; 0–240 h, individual subject",40.8% and 18.6% and 27.2% and 21.3% and 20.8% and 27.7% and 29.6% and 25.2%
same,Cumulative percent of radioactive dose recovered,"[8]; 0–240 h, mean",26.4%
same,Cumulative percent of radioactive dose recovered,"[8]; 0–264 h, individual subject",42.5% and 19.7% and 28.6% and 21.9% and 21.6% and 28.5% and 30.6% and 26.2%
same,Cumulative percent of radioactive dose recovered,"[8]; 0–264 h, mean",27.5%
same,Cumulative percent of radioactive dose recovered,"[8]; 0–288 h, individual subject",43.8% and 20.5% and 29.9% and 22.5% and 22.0% and 29.3% and 31.2% and 27.1%
same,Cumulative percent of radioactive dose recovered,"[8]; 0–288 h, mean",28.3%
same,Cumulative percent of radioactive dose recovered,"[8]; 0–312 h, individual subject",44.8% and 20.9% and 30.6% and 22.9% and 22.4% and 30.0% and 31.8% and 27.8%
same,Cumulative percent of radioactive dose recovered,"[8]; 0–312 h, mean",28.9%
same,Cumulative percent of radioactive dose recovered,"[8]; 0–336 h, individual subject",45.7% and 21.8% and 31.4% and 23.2% and 22.7%
same,Cumulative percent of radioactive dose recovered,"[8]; 0–336 h, mean",29.5%
same,tolerability,Safety assessments; 8 healthy male participants,well tolerated
same,"changes in vital signs, ECG measurements, laboratory values",Safety assessments; 8 participants,"no clinically significant changes in vital signs, ECG measurements, or laboratory values"
same,"deaths, serious AEs, AEs leading to discontinuation",Safety assessments; 8 participants,"no deaths, and serious AEs or any AEs leading to discontinuation"
same,"participants with an AE (diarrhea, mild, not considered related to treatment)",Safety assessments; 8 participants,12.5%
same,AUC0‐t % of total radioactivity AUC0‐t,[9],19.8%
same,AUC0‐t % of total radioactivity AUC0‐t,[9]; listed as aficamten,approximately 19.8%
same,CL renal,[10],0.0438 mL/min
same,Percent of radioactive dose in urine,[11],No unchanged aficamten was recovered
